How the values were obtained:
[1] = Inhibition of Hedgehog pathway-dependent oxysterol-induced mouse C3 H10T1/2 cell differentiation assessed as alkaline phosphatase production after 72 hrs; type: functional, cell-based; conditions: C3H 10T1/2, 72 h
Method in brief: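 Murine progenitor C3H10T1/2 cells were induced with oxysterol to differentiate into osteoblasts in culture, and Hh pathway inhibition was taken as the effect on this differentiation. The number of determinations is reported per value.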

[2] = Chemical stability in Bronsted and Lewis acid; type: physicochemical
[3] = Chemical stability in simulated gastric fluid after 60 mins; type: physicochemical; conditions: read-out: Stability
Method in brief: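 Test material incubated in simulated gastric fluid for 60 min; read-out is the percentage of parent compound remaining.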

[4] = Oral bioavailability in CD1 mouse at 5 mg/kg by LC-MS/MS analysis; type: ADME, organism-based; conditions: in vivo
Method in brief: (§1)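 Hydrochloride salt was dissolved in sterile water for injection containing 30% (w/w) 2-hydroxypropyl-β-cyclodextrin and given to CD-1 mice intravenously and orally. Plasma was sampled at selected time points, proteins were precipitated, and drug levels were quantified by LC-MS/MS.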

[5] = Elimination half life in CD1 mouse at 5 mg/kg, po by LC-MS/MS analysis; type: ADME, organism-based; parameters: dose 5 mg/kg, route oral; conditions: in vivo, read-out: beta t1/2 (converted); method in brief: as §1
Mus musculus = test: Volume of distribution in CD1 mouse at 5 mg/kg, po by LC-MS/MS analysis; type: ADME, organism-based; parameters: dose 5 mg/kg, route oral; conditions: in vivo; method in brief: as §1

SMILES | EC50 [1] [nM] | further results
CC1=C2C[C@H]3[C@@H](CCC4=CC(=O)CC[C@@]43C)[C@@H]2CC[C@@]2(C1)O[C@@H]1C[C@H](C)CN(CCNC(=O)CCCCCNC(=O)CCc3ccccc3)[C@H]1[C@H]2C | 10 | 
CC1=C2C[C@H]3[C@@H](CCC4=CC(=O)CC[C@@]43C)[C@@H]2CC[C@@]2(C1)O[C@@H]1C[C@H](C)CN(CCOCCO)[C@H]1[C@H]2C | > 1000 | 
C[C@H]1C[C@H]2O[C@]3(CC[C@H]4[C@@H]5CC=C6C[C@@H](O)CC[C@]6(C)[C@H]5C[C@@]45C[C@]53C)[C@H](C)[C@@H]2N(C(=O)OCC2c3ccccc3-c3ccccc32)C1 |  | Stability [2]: Stable
CC1=C2C[C@H]3[C@@H](CCC4=CC(=O)CC[C@@]43C)[C@@H]2CC[C@@]2(C1)O[C@@H]1C[C@H](C)CN[C@H]1[C@H]2C | 200 | remaining at 1 h [3]: 98%
CC1=C2C[C@H]3[C@@H](CCC4=CC(=O)CC[C@@]43C)[C@@H]2CC[C@@]2(C1)O[C@@H]1C[C@H](C)CN(C)[C@H]1[C@H]2C | 400 | 
CC1=C2C[C@H]3[C@@H](CCC4=CC(=O)CC[C@@]43C)[C@@H]2CC[C@@]2(C1)O[C@@H]1C[C@H](C)CN(O)[C@H]1[C@H]2C | 800 | 
CC(=O)N1C[C@@H](C)C[C@H]2O[C@]3(CC[C@@H]4C(=C(C)C3)C[C@H]3[C@H]4CCC4=CC(=O)CC[C@@]43C)[C@H](C)[C@@H]21 | 120 | 
CC1=C2C[C@H]3[C@@H](CCC4=CC(=O)CC[C@@]43C)[C@@H]2CC[C@@]2(C1)O[C@@H]1C[C@H](C)CN(CCCl)[C@H]1[C@H]2C | > 2500 | 
CC1=C2C[C@H]3[C@@H](CCC4=CC(=O)CC[C@@]43C)[C@@H]2CC[C@@]2(C1)O[C@@H]1C[C@H](C)CN[C@H]1[C@H]2C.Cl |  | bioavailability [4]: 80%; half-life [5]: 3.2 h; Vd (Mus musculus): 18 L/kg
CC1=C2C[C@H]3[C@@H](CCC4=CC(=O)CC[C@@]43C)[C@@H]2CC[C@@]2(C1)O[C@@H]1C[C@H](C)CN(Cc3ccccc3)[C@H]1[C@H]2C | > 2000 | 
CC1=C2C[C@H]3[C@@H](CCC4=CC(=O)CC[C@@]43C)[C@@H]2CC[C@@]2(C1)O[C@@H]1C[C@H](C)CN(CCNC(=O)CCc3ccccc3)[C@H]1[C@H]2C | 20 | 
COCCOCCN1C[C@@H](C)C[C@H]2O[C@]3(CC[C@@H]4C(=C(C)C3)C[C@H]3[C@H]4CCC4=CC(=O)CC[C@@]43C)[C@H](C)[C@@H]21 | 400 | 
CC1=C2C[C@H]3[C@@H](CC=C4C[C@@H](O)CC[C@@]43C)[C@@H]2CC[C@@]2(C1)O[C@@H]1C[C@H](C)CN[C@H]1[C@H]2C | > 2500 | 
CC1=C2C[C@H]3[C@@H](CC=C4C[C@@H](O)CC[C@@]43C)[C@@H]2CC[C@]12O[C@@H]1C[C@H](C)CN[C@H]1[C@H]2C [CYCLOPAMINE] | 170 | remaining at 1 h [3]: 60%
C[C@@H]1CN[C@H]2[C@@H](C)[C@@]3(CC[C@H]4[C@@H]5CC=C6C[C@@H](O)CC[C@]6(C)[C@H]5C[C@@]45C[C@]53C)O[C@@H]2C1 [CYCLOPROPYL CYCLOPAMINE] | > 2000 | Stability [2]: Stable
